Test results as given in the EternaBench riboswitch data.

Tested on: MS2 coat protein
Test: apparent Kd, MS2 coat protein; higher = weaker binding; RNA-MaP array; FMN 200 µM where present
Outline: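 Each design was made on Illumina sequencing-chip clusters by stalled E. coli RNA polymerase and titrated with SNAP-549-labelled MS2 coat protein from 0.7 or 1.5 nM, doubling to 3 µM, in the absence and then the presence of constant ligand. The buffer was 100 mM Tris-HCl pH 7.5, 80 mM KCl, 4 mM MgCl2, BSA, DTT, yeast tRNA and Tween-20. The apparent Kd is the median of filtered per-cluster fits of binding curves, with green signal normalised to red-channel RNA signal and control-cluster median Fmax.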

[1] = designed as: ON switch for flavin mononucleotide, no ligand
[2] = ligand present: flavin mononucleotide, designed as: ON switch for flavin mononucleotide
[3] = designed as: OFF switch for flavin mononucleotide, no ligand
[4] = ligand present: flavin mononucleotide, designed as: OFF switch for flavin mononucleotide

Row | Sequence | apparent Kd [1] | apparent Kd [2] | apparent Kd [3] | apparent Kd [4]
1 | AGUGUCAUUUAGAAGGCCUCAUGACAUGAGGAUCACCCAUGUUAUCAUGGGAGGAUAUGGAUGAUAUAGUUAUGUUUCGUAGUA | 307 nM | 112 nM |  | 
2 | GGACAUGUCGUCUACAUGAGGAUCACCCAUGUCGAUAGACAUGAGGAUAUCGAUAAGAAUUGUAUCGAGAAGGCAUGUAGGUCC | 68.4 nM | 50.6 nM |  | 
3 | UUUUUUUAUAAGGAUAUGGGAGUCGAUAGACACCCAGAAGGUAUAACAUGAGGAUCACCCAUGUGUCCUUUUUU |  |  | 21.2 nM | 24.1 nM
4 | UUGUUACGAUUAGGAUAUUAUUGAUUGGACAGUAUGAUUUACAUGAGGAUCACCCAUGUUACUUUUAAGAAGGAAUCGUAUUAU |  |  | 20.9 nM | 17.2 nM
5 | UAUAUAUAGUAAGGAUAUGUAUUAAUUUUUUAAACAGAAGGUACUGACAUGAGGAUCACCCAUGUUUUAGUGUGGGCAUGUAGA |  |  | 78.8 nM | 131 nM
6 | GGAUGACAAAGUCAUCCAAAUCGAACAUGAGGAUCACCCAUGUAGGAUAUCCUACUCAAAGAGUAGGAGAAGGACAUGUGCUUU |  |  | 53.1 nM | 178 nM
7 | UGGGUGGUAUGAGGAUAUGCGCGCGAAACGCGCGCAGAAGGCAUGUCAAUAGACAUGAGGAUCACCCAUGUACUAUCCAUCCAA | 91.3 nM | 9.19 nM |  | 
8 | AAAAAGCGAGGAUAUACAUAGCUAAGACAAAUAAGCAAAAAACAUGAGGAUCACCCAUGUAGAAGGCGCAAAAA |  |  | 19.2 nM | 15.4 nM
9 | GCCAGAGCAGGAUAUUCAAUAAUUCACAUGAGGAUCACCCAUGUCCAGCGAAAGCUGGAAGGAGAAGGGCUCUGGC |  |  | 16.3 nM | 13.7 nM
10 | AAGAGUAGAGGAUAUACAUGAGGAUCACCCAUGUAAUCCAGAUAAGGAAGCAUGUCGUGUAGAAGGCUGCAUGA |  |  | 15.9 nM | 12.8 nM
11 | CGAUAUGAUGCAGGAUAUCUAUCUUGAAUGAGGAGAGAAGGGCAUAGGGAGACAUAAGCCUUAUUACAUGAGGAUCACCCAUGU |  |  | 12.9 nM | 12 nM
12 | UAUCUGUCGGUCAGGAUAUCGUUUGCCACUGUAGCCGAGAAGGGACAUGAGGAUCACCCAUGUGAUUCACGGCA |  |  | 23.1 nM | 27.1 nM
13 | UCUGUCGUUGUGAGGAUAUGCCCAAAUAAAAGCGGGCAGAAGGCACAUGAGGAUCACCCAUGUCCUGCGGUUUU |  |  | 21.4 nM | 237 nM
14 | ACUAUACGAGGAUAUGCUGUCAAUACUCCGGAGUUAGUAUGACAUGAGGAUCACCCAUGUAGAAGGCGUAUACU |  |  | 26.7 nM | 19.6 nM
15 | CAAAUUGCAGGAUAUACUGGGCCAGAGCCAUCGUGUAUUCCACAUGAGGAUCACCCAUGUAGAAGGGCACGUAC |  |  | 27.2 nM | 99.1 nM
16 | AGUUUUGUACAUGAGGAUCACCCAUGUUAAUAUGUGGUAGUCAGAAGGCAUUGUUAGAGUUUAAAUGAGGAUAUGAAUAUUCAG | 72.8 nM | 33 nM |  | 
17 | GUGGUCAGACAUGAGGAUCACCCAUGUGGAAUAAAUAAGGAGAAGGAUAUAGAAUAUAGGAUAUACUAGAAGGUCUGGUUGGUG | 67.3 nM | 73.1 nM |  | 
18 | AUAGCUCCCUAGAAGGGCCAACGACAAUUGCAUCACGUAGUUGGCGUAGGUAGGAUAUGGGACAUGAGGAUCACCCAUGUGUAG | 27 nM | 16.1 nM |  | 
19 | UUCUUUCCUCAUGUACAUGAGGAACAUGAGGAUCACCCAUGUAGAAGGAUUUCCCUUAAAUUAAAAUAGGAUAUACAUAUAUUU |  |  | 27.9 nM | 24.7 nM
20 | CUAUGCGGAAUAGGAUAUUCGCUCAUGAGGAUAGAAGAAGGGUUACAUGAGGAUCACCCAUGUAUGCACAUGAGGAUCCCUUAG |  |  | 134 nM | 150 nM
21 | UGCAUGUAAGGAUAUGCAUCCGCCGGCGAACCGGCGCCACAGCAGAAGGUACAUGAGGAUCACCCAUGUGUCCC |  |  | 18.8 nM | 51.6 nM
